Reference: ChEMBL document CHEMBL1255280, “P-glycoprotein limits oral availability, brain penetration, and toxicity of an anionic drug, the antibiotic salinomycin” (Antimicrob Agents Chemother, 2008)

Legend:
[1] = AUC (0 to 6 hrs) in wild-type mouse at 10 mg/kg, po; format: ADME, organism-based; parameters: time < 6 hr, dose 10 mg/kg, route oral; settings: plasma
Summary of the method: (§1)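 Fasted (3 h) FVB WT mice (n = 5) were given 10 mg/kg by gavage (10 ml/kg of 1 mg/ml, an ethanol stock diluted 10-fold in saline). Tail-vein plasma was collected from 0.25 to 6 h and measured by LC-MS/MS. Only the trapezoidal AUC0-6 was calculated. Cmax and Tmax were taken from the observed data.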

[2] = Cmax in wild-type mouse at 10 mg/kg, po; format: ADME, organism-based; parameters: dose 10 mg/kg, route oral; settings: in vivo; summary of the method: as §1
[3] = Tmax in wild-type mouse at 10 mg/kg, po; format: ADME, organism-based; parameters: dose 10 mg/kg, route oral; settings: in vivo; summary of the method: as §1
[4] = AUC (0 to 6 hrs) in wild-type mouse at 1 mg/kg, po; format: ADME, organism-based; parameters: time < 6 hr, dose 1 mg/kg, route oral; settings: plasma
Summary of the method: (§2)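 Male FVB WT or Mdr1a/1b–/– mice (n = 5) were fasted 3 h. They received 1 mg/kg by gavage (10 ml/kg of 0.1 mg/ml, made as an ethanol stock diluted 100-fold in saline). Tail-vein plasma was sampled at 0.25, 0.5, 1, 2, 4 and 6 h and analysed by LC-MS/MS. Noncompartmental trapezoidal AUC0-6 and AUC(0-∞). Cmax and Tmax were taken from the observed data.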

[5] = AUC (0 to infinity) in wild-type mouse at 1 mg/kg, po; format: ADME, organism-based; parameters: time infinity, dose 1 mg/kg, route oral; settings: plasma; summary of the method: as §2
[6] = Cmax in wild-type mouse at 1 mg/kg, po; format: ADME, organism-based; parameters: dose 1 mg/kg, route oral; settings: in vivo; summary of the method: as §2
[7] = Tmax in wild-type mouse at 1 mg/kg, po; format: ADME, organism-based; parameters: dose 1 mg/kg, route oral; settings: in vivo; summary of the method: as §2
[8] = AUC (0 to 6 hrs) in mdr1a/1b double knockout mouse at 1 mg/kg, po; format: ADME, organism-based; parameters: time < 6 hr, dose 1 mg/kg, route oral; settings: plasma; summary of the method: as §2
[9] = AUC (0 to infinity) in mdr1a/1b double knockout mouse at 1 mg/kg, po; format: ADME, organism-based; parameters: dose 1 mg/kg, route oral, time infinity; settings: plasma; summary of the method: as §2
[10] = Cmax in mdr1a/1b double knockout mouse at 1 mg/kg, po; format: ADME, organism-based; parameters: dose 1 mg/kg, route oral; settings: in vivo; summary of the method: as §2
[11] = Tmax in mdr1a/1b double knockout mouse at 1 mg/kg, po; format: ADME, organism-based; parameters: dose 1 mg/kg, route oral; settings: in vivo; summary of the method: as §2
[12] = AUC (0 to 6 hrs) in wild-type mouse at 1 mg/kg, iv; format: ADME, organism-based; parameters: time < 6 hr, dose 1 mg/kg, route intravenous; settings: plasma
Summary of the method: (§3)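 Male FVB WT or Mdr1a/1b–/– mice (n = 5). Dosing solution was 10 mg/ml in absolute ethanol, diluted 50-fold with saline to 0.2 mg/ml, and given as a single i.v. tail-vein bolus of 1 mg/kg (5 ml/kg). Tail-vein plasma was sampled at 0.125–6 h and analysed by LC-MS/MS. Noncompartmental analysis with trapezoidal AUC0-6 and AUC(0-∞). CL = dose/AUC(0-∞). Wilcoxon rank sum test.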

[13] = AUC (0 to infinity) in wild-type mouse at 1 mg/kg, iv; format: ADME, organism-based; parameters: time infinity, dose 1 mg/kg, route intravenous; settings: plasma; summary of the method: as §3
[14] = AUC (0 to 6 hrs) in mdr1a/1b double knockout mouse at 1 mg/kg, iv; format: ADME, organism-based; parameters: time < 6 hr, dose 1 mg/kg, route intravenous; settings: plasma; summary of the method: as §3
[15] = AUC (0 to infinity) in mdr1a/1b double knockout mouse at 1 mg/kg, iv; format: ADME, organism-based; parameters: time infinity, dose 1 mg/kg, route intravenous; settings: plasma; summary of the method: as §3
[16] = Plasma clearance in wild-type mouse at 1 mg/kg, iv; format: ADME, organism-based; parameters: dose 1 mg/kg, route intravenous
[17] = Plasma clearance in mdr1a/1b double knockout mouse at 1 mg/kg, iv; format: ADME, organism-based; parameters: dose 1 mg/kg, route intravenous; summary of the method: as §3
[18] = test system: Mus musculus; assay: Toxicity in mdr1a/1b double knockout mouse assessed as decrease in respiratory frequency at 10 mg/kg, po after 15 to 30 mins; format: organism-based; parameters: dose 10 mg/kg, route oral; settings: in vivo
Summary of the method: (§4)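 Fasted (3 h) WT and Mdr1a/1b–/– mice (n = 5) received 10 mg/kg orally by gavage in ethanol/saline (10 ml/kg). They were observed 15 to 30 min after dosing for signs of poisoning, including limb paralysis and respiratory frequency.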

[19] = test system: Mus musculus; assay: Toxicity in mdr1a/1b double knockout mouse assessed as paralyzed fore limb and hind limb at 10 mg/kg, po after 15 to 30 mins; format: organism-based, Hindlimb; parameters: dose 10 mg/kg, route oral; settings: in vivo; summary of the method: as §4
[20] = test system: Mus musculus; assay: Toxicity in wild-type mouse at 10 mg/kg, po after 15 to 30 mins; format: organism-based; parameters: dose 10 mg/kg, route oral; settings: in vivo; summary of the method: as §4
[21] = test system: Mus musculus; assay: Toxicity in mdr1a/1b double knockout mouse at 1 mg/kg, po; format: organism-based; parameters: dose 1 mg/kg, route oral; settings: in vivo
[22] = test system: Mus musculus; assay: Ratio of AUC (0 to infinity) in mdr1a/1b double knockout mouse to AUC (0 to infinity) in wild-type mouse at 1 mg/kg, po; format: ADME, organism-based; parameters: dose 1 mg/kg, route oral; settings: in vivo; summary of the method: as §2
[23] = test system: Mus musculus; assay: Ratio of AUC (0 to 6 hrs) in mdr1a/1b double knockout mouse to AUC (0 to 6 hrs) in wild-type mouse at 1 mg/kg, po; format: ADME, organism-based; parameters: dose 1 mg/kg, route oral; settings: in vivo; summary of the method: as §2
[24] = test system: Mus musculus; assay: Ratio of Cmax in mdr1a/1b double knockout mouse to Cmax in wild-type mouse at 1 mg/kg, po; format: ADME, organism-based; parameters: dose 1 mg/kg, route oral; settings: in vivo; summary of the method: as §2
[25] = test system: Mus musculus; assay: Ratio of Tmax in mdr1a/1b double knockout mouse to Tmax in wild-type mouse at 1 mg/kg, po; format: ADME, organism-based; parameters: dose 1 mg/kg, route oral; settings: in vivo; summary of the method: as §2
[26] = test system: Mus musculus; assay: Ratio of AUC (0 to 6 hrs) in mdr1a/1b double knockout mouse to AUC (0 to 6 hrs) in wild-type mouse at 1 mg/kg, IV; format: ADME, organism-based; parameters: dose 1 mg/kg, route intravenous; settings: in vivo; summary of the method: as §3
[27] = test system: Mus musculus; assay: Ratio of AUC (0 to infinity) in mdr1a/1b double knockout mouse to AUC (0 to infinity) in wild-type mouse at 1 mg/kg, iv; format: ADME, organism-based; parameters: dose 1 mg/kg, route intravenous; settings: in vivo; summary of the method: as §3
[28] = test system: Mus musculus; assay: Ratio of plasma clearance in mdr1a/1b double knockout mouse to plasma clearance in wild-type mouse at 1 mg/kg, iv; format: ADME, organism-based; parameters: dose 1 mg/kg, route intravenous; settings: in vivo; summary of the method: as §3
[29] = Drug uptake in wild-type mouse plasma at 1 mg/kg, iv after 180 mins by LC-MS/MS analysis; format: ADME, organism-based; parameters: dose 1 mg/kg, route intravenous; settings: read-out: Drug uptake
Summary of the method: (§5)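 WT or Mdr1a/1b–/– mice (n = 4) received a single 1 mg/kg i.v. tail-vein bolus (5 ml/kg; 0.2 mg/ml in ethanol/saline). At 180 min, plasma, brain, liver and small intestinal contents were collected. Salinomycin was quantified by LC-MS/MS. Brain/plasma ratios were calculated. Wilcoxon rank sum test.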

[30] = Drug uptake in wild-type mouse brain at 1 mg/kg, iv after 180 mins by LC-MS/MS analysis; format: ADME, organism-based; parameters: dose 1 mg/kg, route intravenous; settings: read-out: Drug uptake; summary of the method: as §5
[31] = Drug uptake in wild-type mouse liver at 1 mg/kg, iv after 180 mins by LC-MS/MS analysis; format: ADME, organism-based; parameters: dose 1 mg/kg, route intravenous; settings: read-out: Drug uptake; summary of the method: as §5
[32] = Drug uptake in wild-type mouse small intestinal content at 1 mg/kg, iv after 180 mins by LC-MS/MS analysis; format: ADME, organism-based; parameters: dose 1 mg/kg, route intravenous; settings: read-out: Drug uptake; summary of the method: as §5
[33] = Ratio of drug uptake in brain to drug uptake in plasma in wild-type mouse at 1 mg/kg, iv after 180 mins by LC-MS/MS analysis; format: ADME, organism-based; parameters: dose 1 mg/kg, route intravenous; summary of the method: as §5
[34] = Drug uptake in mdr1a/1b double knockout mouse plasma at 1 mg/kg, iv after 180 mins by LC-MS/MS analysis; format: ADME, organism-based; parameters: dose 1 mg/kg, route intravenous; settings: read-out: Drug uptake; summary of the method: as §5
[35] = Drug uptake in mdr1a/1b double knockout mouse brain at 1 mg/kg, iv after 180 mins by LC-MS/MS analysis; format: ADME, organism-based; parameters: dose 1 mg/kg, route intravenous; settings: read-out: Drug uptake; summary of the method: as §5
[36] = Drug uptake in mdr1a/1b double knockout mouse liver at 1 mg/kg, iv after 180 mins by LC-MS/MS analysis; format: ADME, organism-based; parameters: dose 1 mg/kg, route intravenous; settings: read-out: Drug uptake; summary of the method: as §5
[37] = Drug uptake in mdr1a/1b double knockout mouse small intestinal content at 1 mg/kg, iv after 180 mins by LC-MS/MS analysis; format: ADME, organism-based; parameters: dose 1 mg/kg, route intravenous; settings: read-out: Drug uptake; summary of the method: as §5
[38] = Ratio of drug uptake in brain to drug uptake in plasma in mdr1a/1b double knockout mouse at 1 mg/kg, iv after 180 mins by LC-MS/MS analysis; format: ADME, organism-based; parameters: dose 1 mg/kg, route intravenous; summary of the method: as §5
[39] = test system: Plasma; assay: Ratio of drug uptake in plasma in mdr1a/1b double knockout mouse to drug uptake in plasma in wild-type mouse at 1 mg/kg, iv after 180 mins by LC-MS/MS analysis; format: ADME, organism-based; parameters: dose 1 mg/kg, route intravenous; settings: in vivo, 3 h; summary of the method: as §5
[40] = test system: Brain; assay: Ratio of drug uptake in brain in mdr1a/1b double knockout mouse to drug uptake in brain in wild-type mouse at 1 mg/kg, iv after 180 mins by LC-MS/MS analysis; format: ADME, organism-based; parameters: dose 1 mg/kg, route intravenous; settings: in vivo, 3 h; summary of the method: as §5
[41] = test system: Liver; assay: Ratio of drug uptake in liver in mdr1a/1b double knockout mouse to drug uptake in liver in wild-type mouse at 1 mg/kg, iv after 180 mins by LC-MS/MS analysis; format: ADME, organism-based; parameters: dose 1 mg/kg, route intravenous; settings: in vivo, 3 h; summary of the method: as §5
[42] = Ratio of drug uptake in small intestinal content in mdr1a/1b double knockout mouse to drug uptake in small intestinal content in wild-type mouse at 1 mg/kg, iv after 180 mins by LC-MS/MS analysis; format: ADME, organism-based; parameters: dose 1 mg/kg, route intravenous; settings: in vivo, 3 h; summary of the method: as §5

CC[C@@H](C(=O)[C@@H](C)[C@@H](O)[C@H](C)[C@@H]1O[C@@H]([C@@H](CC)C(=O)O)CC[C@@H]1C)[C@H]1O[C@]2(C=C[C@@H](O)[C@]3(CC[C@@](C)([C@H]4CC[C@](O)(CC)[C@H](C)O4)O3)O2)[C@H](C)C[C@@H]1C [SALINOMYCIN]
AUC(0-t) at 6 h [1]: 2130 ng·h/mL | Cmax [2]: 517 ng/mL | Tmax [3]: 0.5 h | AUC(0-t) at 6 h [4]: 62.1 ng·h/mL | AUC(0-inf) [5]: 80.2 ng·h/mL | Cmax [6]: 13.2 ng/mL | Tmax [7]: 2 h | AUC(0-t) at 6 h [8]: 196 ng·h/mL | AUC(0-inf) [9]: 251 ng·h/mL | Cmax [10]: 41 ng/mL | Tmax [11]: 2 h | AUC(0-t) at 6 h [12]: 1310 ng·h/mL | AUC(0-inf) [13]: 1370 ng·h/mL | AUC(0-t) at 6 h [14]: 2370 ng·h/mL | AUC(0-inf) [15]: 2810 ng·h/mL | clearance [16]: 13.7 mL/min/kg | clearance [17]: 6.17 mL/min/kg | Activity [18]: Toxic | Activity [19]: Toxic | Activity [20]: Non-toxic | Activity [21]: Non-toxic | Ratio AUC [22]: 3.1 | Ratio AUC [23]: 3.2 | Ratio [24]: 3.1 | Ratio [25]: 1 | Ratio AUC [26]: 1.8 | Ratio AUC [27]: 2 | Ratio [28]: 0.5 | concentration at 3 h [29]: 72.5 ng/mL | concentration at 3 h [30]: 9.2 ng/g | concentration at 3 h [31]: 7400 ng/g | concentration at 3 h [32]: 210 ng/g | Kp at 3 h [33]: 0.13 | concentration at 3 h [34]: 270 ng/mL | concentration at 3 h [35]: 53.2 ng/g | concentration at 3 h [36]: 6500 ng/g | concentration at 3 h [37]: 290 ng/g | Kp at 3 h [38]: 0.2 | Ratio [39]: 3.7 | Ratio [40]: 5.8 | Ratio [41]: 0.9 | Ratio [42]: 1.4
